Measurements taken from ChEMBL document CHEMBL1143996, “Toward the development of chemoprevention agents (III): synthesis and anti-inflammatory activities of a new class of 5-glycylamino-2-substituted-phenyl-1,3-dioxacycloalkanes” (Bioorg Med Chem, 2008).

Key:
Mus musculus [1] = experiment: Toxicity assessed as tail bleeding in Kunming mouse at 200 mg/kg, po after 60 mins; type: organism-based; set-up: dose 200 mg/kg, route oral; settings: in vivo, 1 h
How it was run: (§1)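 Male mice (18–22 g) given a single oral dose, normal saline vehicle, n = 10. At set times after dosing, mouse restrained in a tube holder with tail protruding and a 2-mm tail cut made. Blood wiped away every 30 s until bleeding stopped; bleeding time recorded in s and compared with pre-dose values.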

Mus musculus [2] = experiment: Toxicity assessed as tail bleeding in Kunming mouse at 200 mg/kg, po after 5 mins; type: organism-based; set-up: dose 200 mg/kg, route oral; settings: in vivo; how it was run: as §1
Mus musculus [3] = experiment: Toxicity assessed as tail bleeding in Kunming mouse at 200 mg/kg, po after 30 mins; type: organism-based; set-up: dose 200 mg/kg, route oral; settings: in vivo, 0.5 h; how it was run: as §1
Mus musculus [4] = experiment: Toxicity assessed as tail bleeding in Kunming mouse at 200 mg/kg, po after 15 mins; type: organism-based; set-up: dose 200 mg/kg, route oral; settings: in vivo, 0.25 h; how it was run: as §1
Mus musculus [5] = experiment: Antiinflammatory activity in Kunming mouse assessed as inhibition of xylene-induced ear edema at 20 mg/kg, po; type: functional
Mus musculus [6] = experiment: Antiinflammatory activity in Kunming mouse assessed as inhibition of xylene-induced ear edema at 30 mg/kg, po; type: functional
How it was run: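 Male Kunming mice, 12 per group (tables give n = 11), dosed orally by gavage as a suspension in 0.5% carboxymethyl cellulose; CMC alone as vehicle control. After 30 min, 0.03 mL xylene applied to both surfaces of the right ear, with the left ear as control.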

SMILES	Time (Mus musculus [1])	Time (Mus musculus [2])	Time (Mus musculus [3])	Time (Mus musculus [4])	inhibition in vivo at 20 mg/kg (Mus musculus [5])	inhibition in vivo at 30 mg/kg (Mus musculus [6])
C[C@H]1O[C@@H](c2ccccc2)OC[C@H]1NC(=O)CN	2.03 min	2.02 min	2.01 min	2 min		
C[C@H]1O[C@@H](c2cccc([N+](=O)[O-])c2)OC[C@H]1NC(=O)CN	2 min	2.01 min	1.98 min	2.01 min		
NCC(=O)N[C@H]1CCO[C@@H](c2ccc(Cl)cc2)OC1	2 min	1.99 min	2.01 min	2.01 min		
C[C@H]1O[C@@H](c2ccc([N+](=O)[O-])cc2)OC[C@H]1N					78.5%	
C[C@H]1O[C@@H](c2ccc([N+](=O)[O-])cc2)OC[C@H]1NC(=O)CN	2.01 min	2 min	1.98 min	2.02 min		
NCC(=O)N[C@H]1CCO[C@H](c2ccc([N+](=O)[O-])cc2)OC1	1.99 min	2.01 min	2 min	2.01 min		
NCC(=O)N[C@H]1CCO[C@H](c2cccc([N+](=O)[O-])c2)OC1	2.02 min	2.02 min	2 min	2 min		
NCC(=O)N[C@H]1CO[C@@H](c2ccccc2)OC1	2.01 min	2 min	2.02 min	2 min		
NCC(=O)N[C@H]1CO[C@@H](c2ccc([N+](=O)[O-])cc2)OC1	2.02 min	2.02 min	2.04 min	2.01 min		
NCC(=O)N[C@H]1CO[C@@H](c2ccc(Cl)cc2)OC1	2 min	2.01 min	2 min	2.01 min		
C[C@H]1O[C@@H](c2ccc(Cl)cc2)OC[C@H]1NC(=O)CN	2.01 min	2.04 min	2 min	2.01 min		
C[C@H]1O[C@@H](c2ccc(Cl)cc2)OC[C@H]1N					66.7%	
Cc1ccc([C@H]2OC[C@@H](NC(=O)CN)[C@@H](C)O2)cc1	2 min	2 min	2.02 min	2.04 min		
NCC(=O)N[C@H]1CCO[C@H](c2ccc(Cl)cc2)OC1	1.99 min	2.02 min	2 min	1.99 min		
NCC(=O)N[C@H]1CO[C@@H](c2cccc([N+](=O)[O-])c2)OC1	2.02 min	2 min	2.04 min	2 min		
NCC(=O)N[C@H]1CCO[C@@H](c2ccc([N+](=O)[O-])cc2)OC1	1.99 min	2 min	2 min	2.05 min		
Cc1ccc([C@H]2OC[C@@H](NC(=O)CN)CO2)cc1	2 min	2 min	1.99 min	2 min		
NCC(=O)N[C@H]1CCO[C@@H](c2cccc([N+](=O)[O-])c2)OC1	1.99 min	1.99 min	2.05 min	1.99 min		
CC(=O)Oc1ccccc1C(=O)O [ASPIRIN]						40.7%
